Consider 14 compounds from ChEMBL document CHEMBL1122210, “(2-Chloroethyl)nitrosourea congeners of amino acid amides” (J Med Chem, 1982).

Data set [1] has as its system L1210. Nature of the data set: Tested for Maximal effective dose against mouse leukemia L1210 cells. It is filed as functional. Put shortly:
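Male BDF1 hybrid mice inoculated ip with 10⁶ L1210 lymphoid leukemia cells; compounds in distilled water given ip once daily for 3 days starting 24 h after implantation (day 1). Percent ILS = 100(T/C-1) versus untreated tumor-bearing controls, counting 60-day survivors. Maximal effective dose recorded.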

The test system of data set [2] is L1210. Nature of the data set: Tested for Number of 60 days survivors per 5 treated mice against mouse leukemia L1210 cells. In kind it is functional. Put shortly: (§1)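 Male BDF1 hybrid mice inoculated ip with 10⁶ L1210 lymphoid leukemia cells; compounds dissolved in distilled water, given ip once daily for 3 days starting 24 h after implantation (day 1). %ILS = 100(T/C−1) versus untreated tumor-bearing controls, counting 60-day survivors; 60-day survivors tallied per treated group.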

The test system of data set [3] is L1210. In words: Tested for Percent increase in life span against mouse leukemia L1210 cells. In kind it is functional. Put shortly: as §1
For data set [4], the system named is L1210. In words: Tested for Mean survival days against mouse leukemia L1210 cells. In kind it is functional. The gist of the method:
as §1

For data set [5], the system named is L1210. Nature of the data set: Tested for ratio of maximal effective dose/the dose which gives 30% ILS against mouse leukemia L1210 cells. It is filed as cell-based. The gist of the method:
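In the L1210 model (male BDF1 mice, 10⁶ cells ip, ip dosing in distilled water once daily on days 1–3), therapeutic index is the maximal effective dose divided by the dose giving 30% ILS. ILS = 100(T/C-1), 60-day survivors included.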

A short description of data set [6]: Tested in vitro for Half- life period of the compound. It is filed as ADME.
A short description of data set [7]: Tested for the toxicity after iv administration in SLC-BDF1 male mice. It is filed as organism-based. Particulars: SLC-BDF1, mouse, in vivo. The gist of the method: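 SLC-BDF1 male mice, 5 weeks old, six per group, single intravenous injection; deaths observed for 21 days; LD50 with 95% fiducial limits by the Litchfield-Wilcoxon method.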
Data set [8] can be described thus: Tested for the toxicity after ip administration in SLC-BDF1 male mice. It is filed as organism-based. The following applies: SLC-BDF1, mouse, in vivo. Put shortly: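 SLC-BDF1 male mice, 5 weeks old, six per group, single intraperitoneal injection; deaths observed for 21 days; LD50 with 95% fiducial limits by the Litchfield-Wilcoxon method.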

In the case of `NC(=O)C(Cc1ccc(O)cc1)NC(=O)N(CCCl)N=O` (centres undefined), the maximal effective dose with L1210 [1] turned out to be 16 mg/kg/day. In addition, the Survivors with L1210 [2] stood at 2. For the same compound, the ILS with L1210 [3] is on record as above 342.5%. This compound also yielded a Mean survival days with L1210 [4] above 35.4. Moreover, in the data set with L1210 [5], the Therapeutic index is 10.

`CC(O)C(NC(=O)N(CCCl)N=O)C(N)=O` (centres undefined) returned a maximal effective dose with L1210 [1] of 8 mg/kg/day. Besides, the Survivors in the data set with L1210 [2] came to 5. The compound also returned an ILS in the data set on L1210 [3] above 757.1%. The same compound returned a half-life in data set [6] of 23.3 min. In the data set with L1210 [4], this compound had a Mean survival days above 60. Besides, in the data set with L1210 [5], the Therapeutic index is 40.

Compound `NC(=O)C(Cc1ccccc1)NC(=O)N(CCCl)N=O` (centres undefined) came in with a maximal effective dose in the data set with L1210 [1] of 32 mg/kg/day. The compound also yielded a Survivors in the data set on L1210 [2] of 1. The increase in lifespan (ILS) in the data set with L1210 [3] is above 445.7%. Moreover, the half-life in data set [6] was 49.9 min. Further, the Mean survival days in the data set on L1210 [4] was above 38.2. The Therapeutic index with L1210 [5] is given as 3.8.

For the compound `NC(=O)CC(NC(=O)N(CCCl)N=O)C(N)=O` (centres undefined), in the data set with L1210 [1], the maximal effective dose was 8 mg/kg/day. Besides, the Survivors in the data set on L1210 [2] worked out at 2. The compound also displayed an ILS in the data set with L1210 [3] above 494.4%. In data set [6], this compound yielded a half-life of 32.1 min. This compound also registered a Mean survival days with L1210 [4] above 42.8. In addition, in the data set on L1210 [5], the Therapeutic index was determined as 15.7.

In turn, `CC(C)CC(NC(=O)N(CCCl)N=O)C(N)=O` (centres undefined) returned a maximal effective dose with L1210 [1] of 24 mg/kg/day. Besides, the Survivors in the data set on L1210 [2] stood at 5. The same compound came in with an increase in lifespan (ILS) in the data set on L1210 [3] above 757.1%. Also, the half-life in data set [6] is 48.3 min. Besides, the Mean survival days in the data set with L1210 [4] is on record as above 60. Moreover, the Therapeutic index in the data set with L1210 [5] was found to be 11.4.

With `NC(=O)CNC(=O)N(CCCl)N=O`, the maximal effective dose with L1210 [1] was 16 mg/kg/day. Further, the Survivors in the data set with L1210 [2] is listed as 5. Further, the ILS in the data set on L1210 [3] is reported as above 679.2%. In addition, the values for the LD50 in data set [7] and in data set [8] were 22.4 mg/kg and 21.2 mg/kg, respectively. Moreover, the half-life in data set [6] worked out at 44 min. Besides, in the data set with L1210 [4], the Mean survival days is above 60. The Therapeutic index with L1210 [5] came to 36.4.

In the data set on L1210 [1], `CC(C)C(NC(=O)N(CCCl)N=O)C(N)=O` (centres undefined) returned a maximal effective dose of 8 mg/kg/day. In the data set with L1210 [2], this compound came in with a Survivors of 5. Moreover, in the data set with L1210 [3], the ILS is listed as above 757.1%. The compound further gave a half-life in data set [6] of 44.5 min. This compound yielded a Mean survival days with L1210 [4] above 60. The Therapeutic index with L1210 [5] stood at 15.7.

`NC(=O)CCCNC(=O)N(CCCl)N=O` showed a maximal effective dose in the data set with L1210 [1] of 16 mg/kg/day. In the data set on L1210 [2], this compound yielded a Survivors of 5. In the data set on L1210 [3], this compound yielded an ILS above 733.3%. Besides, in data set [6], the half-life is 72.5 min. Further, in the data set with L1210 [4], the Mean survival days was above 60. In addition, the Therapeutic index in the data set on L1210 [5] is given as 7.3.

Compound `CC(NC(=O)N(CCCl)N=O)C(N)=O` (centres undefined) had a maximal effective dose with L1210 [1] of 8 mg/kg/day. The same compound showed a Survivors in the data set with L1210 [2] of 5. Moreover, the increase in lifespan (ILS) in the data set on L1210 [3] is above 710.8%. Moreover, the half-life in data set [6] came out at 37 min. The Mean survival days with L1210 [4] was above 60. Also, in the data set on L1210 [5], the Therapeutic index amounted to 14.3.

As for `NC(=O)C(CO)NC(=O)N(CCCl)N=O` (centres undefined), in the data set on L1210 [1], the maximal effective dose was found to be 8 mg/kg/day. Further, the Survivors with L1210 [2] is reported as 5. Besides, in the data set on L1210 [3], the ILS is above 757.1%. This compound registered a half-life in data set [6] of 19.8 min. This compound also displayed a Mean survival days in the data set on L1210 [4] above 60. Further, the Therapeutic index with L1210 [5] is 40.

In the data set with L1210 [1], `CSCCC(NC(=O)N(CCCl)N=O)C(N)=O` (centres undefined) had a maximal effective dose of 16 mg/kg/day. In the data set on L1210 [2], this compound came in with a Survivors of 0. The compound further had an increase in life span (ILS) in the data set on L1210 [3] of 277.8%. This compound also yielded a half-life in data set [6] of 38.1 min. The same compound returned a Mean survival days in the data set on L1210 [4] of 27.2. For the same compound, the Therapeutic index with L1210 [5] is recorded as 5.9.

In the data set on L1210 [1], `CN(CC(N)=O)C(=O)N(CCCl)N=O` [SARCNU] displayed a maximal effective dose of 225 mg/kg/day. For the same compound, the Survivors in the data set with L1210 [2] turned out to be 5. Further, the ILS in the data set with L1210 [3] is above 710%. For the same compound, the LD50 was determined as 427 mg/kg in data set [7] and 392 mg/kg in data set [8]. In data set [6], this compound had a half-life of 330 min. For the same compound, the Mean survival days with L1210 [4] is listed as above 60. In addition, in the data set on L1210 [5], the Therapeutic index is reported as 15.5.

`NC(=O)C1CCCN1C(=O)N(CCCl)N=O` (centres undefined) yielded a maximal effective dose with L1210 [1] of 64 mg/kg/day. This compound also gave a Survivors with L1210 [2] of 1. In the data set with L1210 [3], the ILS was above 250%. Further, the LD50 in data set [7] stood at 195 mg/kg; in data set [8] it was 220 mg/kg. For the same compound, the half-life in data set [6] turned out to be 295 min. In the data set on L1210 [4], this compound had a Mean survival days above 25.2. In addition, the Therapeutic index with L1210 [5] was 5.6.

`NC(=O)CCNC(=O)N(CCCl)N=O`: the maximal effective dose with L1210 [1] came out at 16 mg/kg/day. In addition, the Survivors in the data set on L1210 [2] is 5. This compound also returned an ILS in the data set with L1210 [3] above 733.3%. In data set [6], this compound came in with a half-life of 61 min. The compound also yielded a Mean survival days in the data set with L1210 [4] above 60. In addition, the Therapeutic index with L1210 [5] was 15.2.
